# Measured values reported in ChEMBL document CHEMBL3351814, “Discovery of selective hexapeptide agonists to human neuromedin U receptors types 1 and 2” (J Med Chem, 2014).
# Active and inactive are the calls of the source. The calls are words filed in the database; no cut-off is given here. Where a SMILES comes first, the peptide text is derived from it. [ ]: non-standard residue; d: D form. The star is where a group is joined. Propanoyl(3-(3-pyridyl)) = O=C(CCc1cccnc1)*; 2Nal = N[C@@H](Cc1ccc2ccccc2c1)C(=O)O; Propanoyl(3-cHex) = O=C(CCC1CCCCC1)*; Hydrocinnamoyl = O=C(CCc1ccccc1)*; hArg = N=C(N)NCCCC[C@H](N)C(=O)O; hPhe = N[C@@H](CCc1ccccc1)C(=O)O; Tic = O=C(O)[C@@H]1Cc2ccccc2CN1; Phg = N[C@H](C(=O)O)c1ccccc1; Pip = O=C(O)[C@@H]1CCCCN1; Dap = NC[C@H](N)C(=O)O
# Legend:
# [1] = target: T1, Neuromedin-U receptor 1 (Homo sapiens) (UniProt Q9HB89); test: Agonist activity at human NMUR1 expressed in HEK293 cells at 1 to 100 nM by calcium mobilization assay relative to NMU; assay type: functional, cell-based
# T1 sequence (whole entry): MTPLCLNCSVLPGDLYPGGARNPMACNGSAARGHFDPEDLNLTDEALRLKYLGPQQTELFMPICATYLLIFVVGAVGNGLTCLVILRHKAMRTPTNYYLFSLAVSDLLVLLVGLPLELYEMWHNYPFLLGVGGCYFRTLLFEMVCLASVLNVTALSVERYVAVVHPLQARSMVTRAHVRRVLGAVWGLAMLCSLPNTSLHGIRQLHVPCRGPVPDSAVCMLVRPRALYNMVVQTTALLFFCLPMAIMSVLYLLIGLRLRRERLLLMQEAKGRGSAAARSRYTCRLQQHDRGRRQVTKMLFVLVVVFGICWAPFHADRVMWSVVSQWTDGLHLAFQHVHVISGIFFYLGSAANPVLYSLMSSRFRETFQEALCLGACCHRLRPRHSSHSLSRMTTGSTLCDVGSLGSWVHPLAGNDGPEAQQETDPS
# Method in brief: (§1)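 HEK293 cells transiently transfected with human NMUR1 or NMUR2 plasmid (FuGENE6), reseeded 18 h post-transfection at 4.0 × 10^4 cells/well on poly-D-lysine. After 18 h, loaded 40 min with 4 μM Fluo-4-AM in HBSS/HEPES/probenecid buffer pH 7.4 with 1% FCS, then washed. Peptides in buffer with 0.05% BSA and 0.001% Triton X-100. Maximal FLIPR signal expressed as % of hNMU at 1000 nM.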
# [2] = target: T2, Neuromedin-U receptor 2 (Homo sapiens, UniProt Q9GZQ4); test: Agonist activity at human NMUR2 expressed in HEK293 cells at 1 to 100 nM by calcium mobilization assay relative to NMU; assay type: functional, cell-based; method in brief: as §1
# [3] = target: T3, Neuromedin-U receptor 1 (Mus musculus, UniProt O55040); test: Agonist activity at mouse NMUR1 expressed in HEK293 cells by calcium mobilization assay; assay type: functional, cell-based
# T3 sequence (O55040 whole entry): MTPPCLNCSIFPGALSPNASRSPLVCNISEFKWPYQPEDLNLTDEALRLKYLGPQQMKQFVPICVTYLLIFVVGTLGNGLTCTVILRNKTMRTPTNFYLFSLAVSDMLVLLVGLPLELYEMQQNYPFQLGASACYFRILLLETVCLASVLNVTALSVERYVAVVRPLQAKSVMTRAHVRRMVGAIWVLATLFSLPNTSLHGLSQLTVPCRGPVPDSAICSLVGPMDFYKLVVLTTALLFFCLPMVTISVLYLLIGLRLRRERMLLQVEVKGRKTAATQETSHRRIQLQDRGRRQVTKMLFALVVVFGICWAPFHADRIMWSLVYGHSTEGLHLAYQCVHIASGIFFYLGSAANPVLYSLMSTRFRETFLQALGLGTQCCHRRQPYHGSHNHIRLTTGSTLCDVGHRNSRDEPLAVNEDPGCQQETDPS
# [4] = target: Neuromedin-U receptor 2 (Mus musculus, UniProt Q8BZ39); test: Agonist activity at mouse NMUR2 expressed in HEK293 cells by calcium mobilization assay; assay type: functional, cell-based
# [5] = target: T1, Neuromedin-U receptor 1 (Homo sapiens); test: Agonist activity at human NMUR1 expressed in CHO cells assessed as concentration required to induce 50% response by calcium mobilization assay relative to NMU; assay type: functional, cell-based
# Method in brief: (§2)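 CHO cells stably expressing human NMUR1 (CHO/NMUR1-9) or NMUR2 (CHO/NMUR2-8), selected with G418, seeded 2.0 × 10^4 cells/well. Cells loaded 40 min with 4 μM Fluo-4-AM in HBSS/10 mM HEPES/2.5 mM probenecid pH 7.4. Peptides from 20 mM DMSO stocks applied at 10−12 to 10−6 M final, triplicate, FLIPR read-out. PC50 is the concentration giving 50% of the response to hNMU at 1000 nM.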
# [6] = target: T2, Neuromedin-U receptor 2; test: Agonist activity at human NMUR2 expressed in CHO cells assessed as concentration required to induce 50% response by calcium mobilization assay relative to NMU; assay type: functional, cell-based; method in brief: as §2
# [7] = species: Homo sapiens; test: Selectivity ratio of PC50 for human NMUR2 to PC50 for human NMUR1
# Method in brief: (§3)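 Ratio of PC50 values from the CHO stable-line calcium assays. NMUR1 selectivity is PC50(NMUR2)/PC50(NMUR1); NMUR2 selectivity is PC50(NMUR1)/PC50(NMUR2).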
# [8] = species: Homo sapiens; test: Selectivity ratio of PC50 for human NMUR1 to PC50 for human NMUR2; method in brief: as §3
# [9] = target: T4, Neuromedin-U receptor 1 (Homo sapiens, UniProt Q9HB89); test: Agonist activity at human NMUR1 expressed in CHO cells by calcium mobilization assay; assay type: functional, cell-based
# T4 sequence (Q9HB89 whole entry): T1 sequence (whole entry)
# [10] = target: T2, Neuromedin-U receptor 2; test: Agonist activity at human NMUR2 expressed in CHO cells by calcium mobilization assay; assay type: functional, cell-based
# Method in brief: (§4)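 Calcium mobilization in CHO cells stably expressing human NMUR1 or NMUR2, Fluo-4-AM loaded, read on a fluorometric imaging plate reader. Peptides tested at 10−12 to 10−6 M final in triplicate. EC50 derived from the curves. Intrinsic activity is the maximal response as % of the endogenous agonist hNMU.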
# [11] = target: T2, Neuromedin-U receptor 2; test: Agonist activity at human NMUR2 expressed in HEK293 cells at 1 nM by calcium mobilization assay relative to NMU; assay type: functional, cell-based; method in brief: as §1
# [12] = target: T2, Neuromedin-U receptor 2; test: Agonist activity at human NMUR2 expressed in HEK293 cells at 10 nM by calcium mobilization assay relative to NMU; assay type: functional, cell-based; method in brief: as §1
# [13] = target: T2, Neuromedin-U receptor 2; test: Agonist activity at human NMUR2 expressed in CHO cells at 10^-12 to 10^-6 M by calcium mobilization assay relative to NMU; assay type: functional, cell-based; method in brief: as §2
# [14] = target: T1, Neuromedin-U receptor 1 (Homo sapiens); test: Agonist activity at human NMUR1 expressed in HEK293 cells at 1 nM by calcium mobilization assay relative to NMU; assay type: functional, cell-based; method in brief: as §1
# [15] = target: T1, Neuromedin-U receptor 1 (Homo sapiens); test: Agonist activity at human NMUR1 expressed in HEK293 cells at 10 nM by calcium mobilization assay relative to NMU; assay type: functional, cell-based; method in brief: as §1
# [16] = target: T4, Neuromedin-U receptor 1; test: Partial agonist activity at human NMUR1 expressed in CHO cells by calcium mobilization assay; assay type: functional, cell-based; method in brief: as §4
# [17] = target: T1, Neuromedin-U receptor 1 (Homo sapiens); test: Agonist activity at human NMUR1 expressed in CHO cells at 10^-12 to 10^-6 M by calcium mobilization assay relative to NMU; assay type: functional, cell-based; method in brief: as §2
# [18] = target: T2, Neuromedin-U receptor 2; test: Partial agonist activity at human NMUR2 expressed in CHO cells by calcium mobilization assay; assay type: functional, cell-based; method in brief: as §4
# T2 sequence (Q9GZQ4 whole entry): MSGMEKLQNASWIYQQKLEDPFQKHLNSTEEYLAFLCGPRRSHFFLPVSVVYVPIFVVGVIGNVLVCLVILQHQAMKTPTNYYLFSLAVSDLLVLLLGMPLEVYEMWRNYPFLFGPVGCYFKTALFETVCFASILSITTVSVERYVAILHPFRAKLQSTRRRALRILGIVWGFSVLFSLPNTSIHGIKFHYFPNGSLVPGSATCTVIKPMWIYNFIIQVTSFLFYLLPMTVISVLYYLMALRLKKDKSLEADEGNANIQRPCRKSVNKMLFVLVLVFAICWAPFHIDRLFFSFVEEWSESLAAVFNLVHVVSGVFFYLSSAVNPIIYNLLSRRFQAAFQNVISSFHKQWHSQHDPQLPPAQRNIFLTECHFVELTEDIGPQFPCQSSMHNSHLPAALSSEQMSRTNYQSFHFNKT
# Sequence of Neuromedin-U receptor 2 (Mus musculus, UniProt Q8BZ39) (Q8BZ39 whole entry): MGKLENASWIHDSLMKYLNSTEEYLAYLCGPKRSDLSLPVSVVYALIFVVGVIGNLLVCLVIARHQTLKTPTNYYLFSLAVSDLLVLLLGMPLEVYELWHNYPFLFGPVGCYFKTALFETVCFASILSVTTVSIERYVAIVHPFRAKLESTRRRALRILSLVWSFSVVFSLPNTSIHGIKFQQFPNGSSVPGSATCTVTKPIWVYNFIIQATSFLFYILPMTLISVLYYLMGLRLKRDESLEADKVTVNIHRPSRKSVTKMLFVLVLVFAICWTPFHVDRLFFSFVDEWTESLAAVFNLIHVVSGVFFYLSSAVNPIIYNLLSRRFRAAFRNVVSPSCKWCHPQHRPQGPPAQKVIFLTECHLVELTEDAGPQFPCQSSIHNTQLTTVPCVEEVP
compound,measurement,setting,value
CC(C)C[C@H](NC(=O)CCc1ccccc1)C(=O)N[C@@H](Cc1ccccc1)C(=O)N[C@@H](CCCNC(=N)N)C(=O)N1CCCC[C@H]1C(=O)N[C@@H](CCCNC(=N)N)C(=O)N[C@@H](CC(N)=O)C(N)=O (Hydrocinnamoyl-LFR[Pip]RN-NH2),Activity,[1],Active
same,Activity,[2],Active
CC(C)C[C@H](NC(=O)[C@H](Cc1ccccc1)NC(=O)[C@@H](N)Cc1ccc(O)cc1)C(=O)N[C@@H](Cc1ccccc1)C(=O)N[C@@H](CCCNC(=N)N)C(=O)N1CCC[C@H]1C(=O)N[C@@H](CCCNC(=N)N)C(=O)N[C@@H](CC(N)=O)C(N)=O,EC50,[3],9.5 nM
same,EC50,[4],3 nM
CC(C)C[C@H](NC(=O)CCc1ccccc1)C(=O)N[C@H](C(=O)N[C@@H](CCCNC(=N)N)C(=O)N1CCC[C@H]1C(=O)N[C@@H](CCCNC(=N)N)C(=O)N[C@@H](CC(N)=O)C(N)=O)c1ccccc1 (Hydrocinnamoyl-L[Phg]RPRN-NH2),Activity,[1],inactive
same,Activity,[2],inactive
CC(C)C[C@H](NC(=O)CCc1ccccc1)C(=O)N[C@@H](CCc1ccccc1)C(=O)N[C@@H](CCCNC(=N)N)C(=O)N1CCC[C@H]1C(=O)N[C@@H](CCCNC(=N)N)C(=O)N[C@@H](CC(N)=O)C(N)=O (Hydrocinnamoyl-L[hPhe]RPRN-NH2),Activity,[1],inactive
same,Activity,[2],inactive
H-FRVDEEFQSPFASQSRGYFLFRPRN-NH2,Activity,[5],0.43 nM
same,Activity,[6],2.5 nM
same,Selectivity ratio,[7],5.8
same,Selectivity ratio,[8],0.17
same,EC50,[9],0.43 nM
same,EC50,[10],2.5 nM
CC(C)C[C@H](NC(=O)CCC1CCCCC1)C(=O)N[C@@H](CC(C)C)C(=O)N[C@@H](CN)C(=O)N1CCC[C@H]1C(=O)N[C@@H](CCCNC(=N)N)C(=O)N[C@@H](CC(N)=O)C(N)=O ({Propanoyl(3-cHex)}-LL[Dap]PRN-NH2),Activity,[11],70%
same,Activity,[12],88%
same,Activity,[5],> 1000 nM
same,Activity,[6],6.6 nM
same,Selectivity ratio,[7],< 0.0066
same,Selectivity ratio,[8],> 152
same,EC50,[10],6.4 nM
same,Intrinsic activity,[13],98%
N=C(N)NCCC[C@H](NC(=O)[C@@H]1CCCN1C(=O)[C@H](CCCNC(=N)N)NC(=O)[C@H](Cc1ccccc1)NC(=O)[C@H](Cc1ccc2ccccc2c1)NC(=O)CCc1cccnc1)C(=O)N[C@@H](CC(N)=O)C(N)=O ({Propanoyl(3-(3-pyridyl))}-[2Nal]FRPRN-NH2),Activity,[1],Active
same,Activity,[14],63%
same,Activity,[15],84%
same,Activity,[5],5.1 nM
same,Activity,[6],249 nM
same,Selectivity ratio,[7],49
same,Selectivity ratio,[8],0.02
same,EC50,[16],2.2 nM
same,Intrinsic activity,[17],79%
CC(C)C[C@H](NC(=O)CCc1ccccc1)C(=O)N[C@@H](Cc1ccccc1)C(=O)N[C@@H](CCCNC(=N)N)C(=O)N1CCC[C@H]1C(=O)N[C@@H](CCCNC(=N)N)C(=O)N[C@@H](CCC(N)=O)C(N)=O (Hydrocinnamoyl-LFRPRQ-NH2),Activity,[1],inactive
same,Activity,[2],inactive
CC(C)C[C@H](NC(=O)CCc1ccccc1)C(=O)N[C@@H](Cc1ccccc1)C(=O)N[C@@H](CCCNC(=N)N)C(=O)N1CCC[C@H]1C(=O)N[C@@H](CCCNC(=N)N)C(=O)N[C@@H](C)C(N)=O (Hydrocinnamoyl-LFRPRA-NH2),Activity,[1],inactive
same,Activity,[2],inactive
H-YFLFAPRN-NH2,EC50,[3],2410 nM
same,EC50,[4],156 nM
CC(C)C[C@H](NC(=O)[C@@H]1Cc2ccccc2CN1)C(=O)N[C@@H](Cc1ccccc1)C(=O)N[C@@H](CCCNC(=N)N)C(=O)N1CCC[C@H]1C(=O)N[C@@H](CCCNC(=N)N)C(=O)N[C@@H](CC(N)=O)C(N)=O (H-[Tic]LFRPRN-NH2),Activity,[1],Active
same,Activity,[2],Active
CC(C)C[C@H](NC(=O)CCc1ccccc1)C(=O)N[C@@H](Cc1ccccc1)C(=O)N[C@@H](CCCNC(=N)N)C(=O)N1CCC[C@H]1C(=O)N[C@@H](CCCNC(=N)N)C(=O)N[C@@H](CC(N)=O)C(N)=O (Hydrocinnamoyl-LFRPRN-NH2),Activity,[1],Active
same,Activity,[2],Active
same,Activity,[5],20 nM
same,Activity,[6],18 nM
same,Selectivity ratio,[7],0.9
same,Selectivity ratio,[8],1.1
same,EC50,[16],9 nM
same,EC50,[18],8.4 nM
same,Intrinsic activity,[17],71%
same,Intrinsic activity,[13],82%
CC(C)C[C@H](NC(=O)CCc1ccccc1)C(=O)N[C@@H](Cc1ccc(O)cc1)C(=O)N[C@@H](CCCNC(=N)N)C(=O)N1CCC[C@H]1C(=O)N[C@@H](CCCNC(=N)N)C(=O)N[C@@H](CC(N)=O)C(N)=O (Hydrocinnamoyl-LYRPRN-NH2),Activity,[1],inactive
same,Activity,[2],inactive
CC(C)C[C@H](NC(=O)CCc1ccccc1)C(=O)N[C@@H](Cc1ccccc1)C(=O)N[C@@H](CCCCNC(=N)N)C(=O)N1CCC[C@H]1C(=O)N[C@@H](CCCNC(=N)N)C(=O)N[C@@H](CC(N)=O)C(N)=O (Hydrocinnamoyl-LF[hArg]PRN-NH2),Activity,[1],Active
same,Activity,[2],Active
